Reference: ChEMBL document CHEMBL1140918, “Candidate selection and preclinical evaluation of N-tert-butyl isoquine (GSK369796), an affordable and effective 4-aminoquinoline antimalarial for the 21st century” (J Med Chem, 2009)
Active and inactive are the calls of the source. The rule behind the calls is not given here.

How the values were obtained:
Plasmodium yoelii [1] = test: Antimalarial activity as reduced parasitaemia against Plasmodium yoelii 17X infected CD1 mice (Mus musculus) after 4 days; format: functional; settings: 96 h
Plasmodium yoelii [2] = test: Antimalarial activity as ED100 in peripheral blood against Plasmodium yoelii 17X infected CD1 mice (Mus musculus) after 4 days; format: functional
Heme [3] = test: Binding affinity to heme in DMSO assessed as equilibrium constant by UV-visible spectrophotometry; parameters: scale not given here
Summary of the method: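 Haem titrations were run in buffered 40% DMSO so that haem stays monomeric and aggregation and μ-oxo dimer formation are minimised. Binding data were fitted mathematically to two alternative binding-process models to pick the best fit.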

Heme [4] = test: Binding affinity to heme in 20 mM SDS surfactant assessed as equilibrium constant by UV-visible spectrophotometry
Heme [5] = test: Binding affinity to heme in 50 mM SDS surfactant assessed as equilibrium constant by UV-visible spectrophotometry
Heme [6] = test: Binding affinity to heme in […] CTAB surfactant assessed as equilibrium constant by UV-visible spectrophotometry
Heme [7] = test: Binding affinity to heme in 5 mM CTAB surfactant assessed as equilibrium constant by UV-visible spectrophotometry
Heme [8] = test: Binding affinity to heme in 20 mM CTAB surfactant assessed as equilibrium constant by UV-visible spectrophotometry
Heme [9] = test: Binding affinity to heme in 1.2 mM TX-100 surfactant assessed as equilibrium constant by UV-visible spectrophotometry
Rhesus monkey = test: Toxicity in monkey assessed as increase in QTc interval; format: organism-based, Macaca mulatta; settings: in vivo
Summary of the method: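 Repeat-dose toxicity studies in monkeys, with QTc intervals and ECG rhythm monitored.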

[10] = target: Voltage-gated inwardly rectifying potassium channel KCNH2 (Homo sapiens, UniProt Q12809); test: Inhibition of human cloned ERG
Cytochrome P450 3A4 [11] = target: T1, Cytochrome P450 3A4 (Homo sapiens, UniProt P08684); test: Inhibition of human recombinant CYP3A4 using phenyl-piperazinyl-methyl-benzyl-resofurin as substrate; format: ADME
Summary of the method: (§1)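 Concentration-dependent inhibition of major human cytochrome P450 isozymes (recombinant enzymes) was tested using fluorescent probe substrates. Mean IC50 values were reported.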

Mus musculus = species on record: Mus musculus; test: Protein binding in mouse; format: ADME, organism-based; settings: in vivo
Summary of the method: (§2)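 Protein binding and blood-cell association were assessed in vitro in plasma or whole blood from preclinical species and humans.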

Plasmodium yoelii [12] = test: Antimalarial activity as reduced parasitaemia at day 4 against Plasmodium yoelii 17X infected CD1 mice (Mus musculus) at 40 mg/kg; format: functional, organism-based; parameters: dose 40 mg/kg
Summary of the method: (§3)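 Standard Peters 4-day test in female age-matched CD1 mice, randomised into groups of 5. Mice were infected iv on day 0 with 6.4 × 10^6 or 10.0 × 10^6 parasites (P. berghei or P. yoelii) from infected donors. Peripheral-blood parasitaemia was read by flow cytometry at day 4 and compared with vehicle-treated groups. Doses ranged up to 40 mg/kg.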

Homo sapiens = species on record: Homo sapiens; test: Protein binding in human; format: ADME, organism-based; settings: in vivo; summary of the method: as §2
[13] = Clearance in iv and orally dosed dog blood; format: ADME, organism-based, Canis lupus familiaris; settings: whole blood
Summary of the method: (§4)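 Single intravenous and oral doses were given to the mouse, rat, dog and/or monkey. Drug was measured in blood to derive blood clearance, elimination half-life and % oral bioavailability.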

Cytochrome P450 2D6 = Cytochrome P450 2D6 (Homo sapiens, UniProt P10635); test: Inhibition of human recombinant CYP2D6; format: ADME; summary of the method: as §1
Cytochrome P450 2C19 = Cytochrome P450 2C19 (Homo sapiens, UniProt P33261); test: Inhibition of human recombinant CYP2C19; format: ADME; summary of the method: as §1
Cytochrome P450 2C8 = target: T2, Cytochrome P450 2C8 (Homo sapiens, UniProt P10632); test: Inhibition of human recombinant CYP2C8; format: ADME; summary of the method: as §1
T2 sequence (P10632 whole entry): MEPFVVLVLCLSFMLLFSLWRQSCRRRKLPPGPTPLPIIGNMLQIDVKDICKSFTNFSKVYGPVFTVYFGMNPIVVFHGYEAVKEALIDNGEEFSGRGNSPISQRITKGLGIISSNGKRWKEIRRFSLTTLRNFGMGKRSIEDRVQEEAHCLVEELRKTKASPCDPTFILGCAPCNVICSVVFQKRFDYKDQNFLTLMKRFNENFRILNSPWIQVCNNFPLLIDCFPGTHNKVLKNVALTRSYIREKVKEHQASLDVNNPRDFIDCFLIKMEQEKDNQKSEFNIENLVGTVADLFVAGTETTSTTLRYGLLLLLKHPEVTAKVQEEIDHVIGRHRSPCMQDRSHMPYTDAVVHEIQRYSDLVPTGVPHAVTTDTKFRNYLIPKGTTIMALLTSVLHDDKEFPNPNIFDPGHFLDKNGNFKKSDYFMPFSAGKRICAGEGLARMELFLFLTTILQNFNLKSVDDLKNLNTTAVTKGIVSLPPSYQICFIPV

Cytochrome P450 2C9 = Cytochrome P450 2C9 (Homo sapiens, UniProt P11712); test: Inhibition of human recombinant CYP2C9; format: ADME; summary of the method: as §1
Cytochrome P450 1A2 = target: T3, Cytochrome P450 1A2 (Homo sapiens, UniProt P05177); test: Inhibition of human recombinant CYP1A2; format: ADME; summary of the method: as §1
T3 sequence (P05177 whole entry): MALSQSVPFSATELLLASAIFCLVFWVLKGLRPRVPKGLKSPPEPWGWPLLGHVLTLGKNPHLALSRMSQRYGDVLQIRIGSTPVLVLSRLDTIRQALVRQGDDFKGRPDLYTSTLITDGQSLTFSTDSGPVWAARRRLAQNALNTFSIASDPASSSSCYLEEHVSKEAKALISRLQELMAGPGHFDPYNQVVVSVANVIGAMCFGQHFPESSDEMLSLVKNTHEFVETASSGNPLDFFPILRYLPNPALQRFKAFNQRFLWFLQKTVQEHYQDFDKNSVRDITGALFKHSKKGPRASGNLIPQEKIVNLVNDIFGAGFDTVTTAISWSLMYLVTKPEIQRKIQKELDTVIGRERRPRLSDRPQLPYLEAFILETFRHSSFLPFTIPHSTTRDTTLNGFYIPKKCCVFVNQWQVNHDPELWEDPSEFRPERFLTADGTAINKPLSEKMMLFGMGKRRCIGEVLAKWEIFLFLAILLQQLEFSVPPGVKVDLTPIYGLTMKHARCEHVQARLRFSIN

Cytochrome P450 3A4 [14] = target: T1, Cytochrome P450 3A4; test: Inhibition of human recombinant CYP3A4 using […] as substrate; format: ADME
Plasmodium falciparum [15] = test: Antimalarial activity against chloroquine-sensitive Plasmodium falciparum 3D7 in human erythrocytes after 48 hrs by [3H]hypoxanthine uptake; format: functional, organism-based
Summary of the method: (§5)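 P. falciparum grown in human erythrocytes in RPMI 1640 with 25 mM HEPES, 32 mM NaHCO3 and 10% human serum, gassed 3% O2/4% CO2/93% N2. Assay at 2% parasitemia, 0.5% hematocrit, drug stocks in DMSO diluted in medium, in triplicate. After 24 h at 37 °C, [3H]-hypoxanthine added and incubation continued 24 h. Scintillation counting; IC50 by probit interpolation of log dose-response, three independent experiments.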

Plasmodium falciparum [16] = test: Antimalarial activity against chloroquine-sensitive Plasmodium falciparum HB3 in human erythrocytes after 48 hrs by [3H]hypoxanthine uptake; format: functional, organism-based; summary of the method: as §5
Plasmodium falciparum [17] = test: Antimalarial activity against chloroquine-resistant Plasmodium falciparum K1 in human erythrocytes after 48 hrs by [3H]hypoxanthine uptake; format: functional, organism-based; summary of the method: as §5
Plasmodium berghei = test: Antimalarial activity as reduced parasitaemia against Plasmodium berghei ANKA infected CD1 mice (Mus musculus) after 4 days; format: functional; settings: 96 h; summary of the method: as §3
[18] = Clearance in iv and orally dosed monkey blood; format: ADME, organism-based, Macaca mulatta; settings: rhesus monkey, whole blood; summary of the method: as §4
[19] = Oral bioavailability in monkey; format: ADME, organism-based, Macaca mulatta; settings: rhesus monkey, in vivo; summary of the method: as §4
[20] = Oral bioavailability in mouse; format: ADME, organism-based; settings: in vivo; summary of the method: as §4
[21] = Clearance in iv and orally dosed rat blood; format: ADME, organism-based; settings: whole blood; summary of the method: as §4
[22] = Elimination half life in orally dosed mouse; format: ADME, organism-based; settings: in vivo, po, read-out: beta t1/2 (converted); summary of the method: as §4
[23] = Ratio of drug level in blood to plasma in human; format: ADME, cell-free; settings: read-out: BPR
Summary of the method: (§6)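 Red blood cell association measured in vitro in whole blood from the species named, alongside plasma protein binding. Read-out is the ratio of drug concentration in whole blood to that in plasma.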

Plasmodium yoelii [24] = test: Antimalarial activity as ED100 in peripheral blood at day 23 against Plasmodium yoelii 17X infected CD1 mice (Mus musculus); format: functional
[25] = Clearance in iv and orally dosed mouse blood; format: ADME, organism-based; settings: whole blood; summary of the method: as §4
[26] = Oral bioavailability in rat; format: ADME, organism-based; settings: in vivo; summary of the method: as §4
[27] = Oral bioavailability in dog; format: ADME, organism-based, Canis lupus familiaris; settings: in vivo; summary of the method: as §4
[28] = Elimination half life in orally dosed monkey; format: ADME, organism-based, Macaca mulatta; settings: rhesus monkey, in vivo, po; read-out: beta t1/2 (converted); summary of the method: as §4
[29] = Ratio of drug level in blood to plasma in dog; format: ADME, cell-free, Canis lupus familiaris; settings: read-out: BPR; summary of the method: as §6

Voltage-gated inwardly rectifying potassium channel KCNH2, sequence (Q12809 whole entry): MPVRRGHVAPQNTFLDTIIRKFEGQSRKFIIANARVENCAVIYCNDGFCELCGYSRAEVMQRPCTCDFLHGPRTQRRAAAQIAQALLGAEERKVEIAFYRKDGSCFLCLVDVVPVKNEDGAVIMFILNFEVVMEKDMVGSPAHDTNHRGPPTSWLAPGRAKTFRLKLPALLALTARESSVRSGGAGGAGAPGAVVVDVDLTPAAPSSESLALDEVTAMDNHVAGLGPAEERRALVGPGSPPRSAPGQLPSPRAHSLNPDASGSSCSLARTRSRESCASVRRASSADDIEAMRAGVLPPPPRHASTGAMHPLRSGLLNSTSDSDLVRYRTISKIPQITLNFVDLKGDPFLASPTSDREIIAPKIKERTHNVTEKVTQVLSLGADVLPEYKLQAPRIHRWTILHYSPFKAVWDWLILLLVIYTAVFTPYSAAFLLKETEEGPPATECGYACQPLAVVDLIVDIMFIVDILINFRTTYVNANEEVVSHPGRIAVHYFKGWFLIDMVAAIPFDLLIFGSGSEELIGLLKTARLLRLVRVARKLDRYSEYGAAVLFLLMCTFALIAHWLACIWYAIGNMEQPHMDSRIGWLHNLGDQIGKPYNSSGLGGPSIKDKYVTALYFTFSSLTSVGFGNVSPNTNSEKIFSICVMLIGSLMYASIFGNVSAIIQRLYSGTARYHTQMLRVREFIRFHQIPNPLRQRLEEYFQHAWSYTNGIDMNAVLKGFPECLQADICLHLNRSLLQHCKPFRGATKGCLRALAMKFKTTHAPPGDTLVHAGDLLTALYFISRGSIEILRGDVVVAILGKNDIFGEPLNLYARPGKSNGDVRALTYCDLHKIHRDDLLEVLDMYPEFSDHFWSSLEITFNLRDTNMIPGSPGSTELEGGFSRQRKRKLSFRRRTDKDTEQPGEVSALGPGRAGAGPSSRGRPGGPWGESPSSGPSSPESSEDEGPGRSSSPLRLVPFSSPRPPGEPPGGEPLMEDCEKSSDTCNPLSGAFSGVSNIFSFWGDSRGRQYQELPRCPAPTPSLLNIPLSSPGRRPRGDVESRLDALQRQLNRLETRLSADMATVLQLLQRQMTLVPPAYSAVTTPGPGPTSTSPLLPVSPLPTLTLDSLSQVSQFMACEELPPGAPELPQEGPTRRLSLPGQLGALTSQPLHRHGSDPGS
T1 sequence (P08684 whole entry): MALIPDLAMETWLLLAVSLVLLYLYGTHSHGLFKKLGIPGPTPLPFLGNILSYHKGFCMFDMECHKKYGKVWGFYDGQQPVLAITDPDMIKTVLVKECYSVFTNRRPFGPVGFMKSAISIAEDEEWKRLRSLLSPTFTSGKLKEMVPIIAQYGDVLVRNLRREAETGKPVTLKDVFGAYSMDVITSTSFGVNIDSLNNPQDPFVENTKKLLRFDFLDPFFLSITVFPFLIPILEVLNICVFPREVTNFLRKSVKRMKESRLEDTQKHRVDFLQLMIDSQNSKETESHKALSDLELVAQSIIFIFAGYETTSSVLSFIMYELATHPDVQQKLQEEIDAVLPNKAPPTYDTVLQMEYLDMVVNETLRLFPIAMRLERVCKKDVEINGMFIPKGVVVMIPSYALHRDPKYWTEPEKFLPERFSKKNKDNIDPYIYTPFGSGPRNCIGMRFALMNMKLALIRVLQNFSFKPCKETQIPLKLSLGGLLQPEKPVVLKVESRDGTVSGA
Cytochrome P450 2D6, sequence (P10635 whole entry): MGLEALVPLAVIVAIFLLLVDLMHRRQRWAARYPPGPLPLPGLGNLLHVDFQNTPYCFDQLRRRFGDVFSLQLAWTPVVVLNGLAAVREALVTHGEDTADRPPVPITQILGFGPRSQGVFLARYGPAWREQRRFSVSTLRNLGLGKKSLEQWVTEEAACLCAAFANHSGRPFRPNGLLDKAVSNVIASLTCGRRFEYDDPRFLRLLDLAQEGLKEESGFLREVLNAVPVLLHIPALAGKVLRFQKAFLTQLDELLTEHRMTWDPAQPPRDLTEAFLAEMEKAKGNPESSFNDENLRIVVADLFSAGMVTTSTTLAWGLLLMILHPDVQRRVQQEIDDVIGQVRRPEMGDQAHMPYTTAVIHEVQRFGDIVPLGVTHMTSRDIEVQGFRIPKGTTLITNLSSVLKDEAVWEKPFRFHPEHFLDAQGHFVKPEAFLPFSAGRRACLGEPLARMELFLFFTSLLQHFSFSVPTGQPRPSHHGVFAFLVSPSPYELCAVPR
Cytochrome P450 2C19, sequence (P33261 whole entry): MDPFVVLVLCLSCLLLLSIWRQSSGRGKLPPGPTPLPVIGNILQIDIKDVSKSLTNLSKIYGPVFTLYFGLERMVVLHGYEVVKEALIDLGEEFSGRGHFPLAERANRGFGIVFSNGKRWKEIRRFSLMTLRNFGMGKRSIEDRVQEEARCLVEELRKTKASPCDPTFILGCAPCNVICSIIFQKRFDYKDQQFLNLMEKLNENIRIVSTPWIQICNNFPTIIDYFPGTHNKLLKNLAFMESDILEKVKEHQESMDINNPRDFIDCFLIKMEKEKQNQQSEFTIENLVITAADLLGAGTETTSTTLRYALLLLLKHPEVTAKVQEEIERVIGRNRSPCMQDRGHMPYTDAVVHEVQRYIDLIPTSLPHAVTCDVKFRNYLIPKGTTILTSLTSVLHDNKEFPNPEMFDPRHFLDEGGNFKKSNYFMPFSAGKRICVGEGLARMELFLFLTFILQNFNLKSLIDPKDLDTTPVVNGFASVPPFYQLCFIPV
Cytochrome P450 2C9, sequence (P11712 whole entry): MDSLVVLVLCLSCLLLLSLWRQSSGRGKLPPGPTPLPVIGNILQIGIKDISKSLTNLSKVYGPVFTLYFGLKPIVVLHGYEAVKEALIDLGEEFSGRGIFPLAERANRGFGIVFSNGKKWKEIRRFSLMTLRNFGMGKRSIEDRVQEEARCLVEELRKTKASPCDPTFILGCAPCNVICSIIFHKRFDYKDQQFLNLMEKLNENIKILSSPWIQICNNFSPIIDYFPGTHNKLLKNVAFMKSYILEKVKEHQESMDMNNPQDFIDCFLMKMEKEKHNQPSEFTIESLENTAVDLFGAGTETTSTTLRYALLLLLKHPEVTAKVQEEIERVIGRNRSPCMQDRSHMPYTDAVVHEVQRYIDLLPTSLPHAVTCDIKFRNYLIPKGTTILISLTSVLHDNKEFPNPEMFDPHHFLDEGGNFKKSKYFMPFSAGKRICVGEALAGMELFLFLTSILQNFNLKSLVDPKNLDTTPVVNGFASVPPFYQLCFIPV

| SMILES | ED50 (Plasmodium yoelii [1]) | ED90 (Plasmodium yoelii [1]) | Activity (Heme [3]) | Activity (Rhesus monkey) | IC50 [10] | IC50 (Cytochrome P450 3A4 [11]) | Activity (Mus musculus) | Activity (Plasmodium yoelii [12]) | Activity (Homo sapiens) | clearance [13] | IC50 (Cytochrome P450 2D6) | IC50 (Cytochrome P450 2C19) | IC50 (Cytochrome P450 2C8) | IC50 (Cytochrome P450 2C9) | IC50 (Cytochrome P450 1A2) | IC50 (Plasmodium falciparum [15]) | IC50 (Plasmodium falciparum [16]) | IC50 (Plasmodium falciparum [17]) | ED50 (Plasmodium berghei) | ED90 (Plasmodium berghei) | also measured |
| --- | --- | --- | --- | --- | --- | --- | --- | --- | --- | --- | --- | --- | --- | --- | --- | --- | --- | --- | --- | --- | --- |
| CCN(CC)CCCC(C)Nc1ccnc2cc(Cl)ccc12 (configuration not stated) [CHLOROQUINE] | 3.3 mg/kg | 4.4 mg/kg | 5.3 | Toxic |  |  |  |  |  |  |  |  |  |  |  |  |  |  |  |  | Activity (Plasmodium yoelii [2]): >40 mg/kg; Activity (Heme [4]): 4.4; Activity (Heme [5]): 3.8; Activity (Heme [6]): 4; Activity (Heme [7]): 4.69; Activity (Heme [8]): 4.7; Activity (Heme [9]): 6.23 |
| CCNCc1cc(Nc2ccnc3cc(Cl)ccc23)ccc1O [DESETHYL AMODIAQUINE] |  |  |  |  | 9.5 µM | > 100 µM | 74% | inactive | 86% |  |  |  |  |  |  |  |  |  |  |  |  |
| CCNCc1ccc(Nc2ccnc3cc(Cl)ccc23)cc1O [DESETHYL ISOQUINE] |  |  |  |  |  | ≥ 55 µM |  |  |  | 12 mL/min/kg | 3.4 µM | 62 µM | 23 µM | > 100 µM | 8 µM | 0.0092 µM | 0.0142 µM | 0.0176 µM | 5.3 mg/kg | 7.3 mg/kg | IC50 (Cytochrome P450 3A4 [14]; read-out: IC50): > 100 µM; clearance [18]: 49 mL/min/kg; bioavailability [19]: 40% |
| CC(C)(C)NCc1ccc(Nc2ccnc3cc(Cl)ccc23)cc1O [GSK-369796] | 3.8 mg/kg | 5.4 mg/kg | 5.23 |  | 7.5 µM | > 100 µM | 93% |  | 88% | 6.3 mL/min/kg | 3 µM | 24 µM | 23 µM | ≥ 90 µM | 29 µM | 0.0112 µM | 0.0126 µM | 0.0132 µM | 2.8 mg/kg | 4.7 mg/kg | bioavailability [20]: 100%; clearance [21]: 26 mL/min/kg; half-life [22]: 3 h; IC50 (Cytochrome P450 3A4 [14]): Active; blood plasma ratio [23]: 1.2; Activity (Plasmodium yoelii [24]): 20 mg/kg; clearance [18]: 14.5 mL/min/kg; clearance [25]: 17 mL/min/kg; bioavailability [26]: 89%; bioavailability [27]: 68%; bioavailability [19]: 100%; half-life [28]: 11 h; blood plasma ratio [29]: 15 |
| CCCCN(CCCC)CCC(O)c1cc2c(Cl)cc(Cl)cc2c2cc(C(F)(F)F)ccc12 (configuration not stated) [HALOFANTRINE] |  |  |  | Toxic |  |  |  |  |  |  |  |  |  |  |  |  |  |  |  |  |  |
| CCN(CC)Cc1ccc(Nc2ccnc3cc(Cl)ccc23)cc1O [ISOQUINE] |  |  |  |  | 3.9 µM |  |  | inactive |  | 151 mL/min/kg |  |  |  |  |  | 0.0116 µM | 0.0126 µM | 0.0176 µM | 3.7 mg/kg | 5.3 mg/kg | IC50 (Cytochrome P450 3A4 [14]): Active |
